Reference: paper PMC3947152 (European journal of nuclear medicine and molecular imaging, 2013)
Read-outs that look alike come from different tables or passages of the source.

Experiments:
hNET = hNET (Homo sapiens, UniProt P23975); assay: Competitive inhibition of ^123I-MIBG binding/uptake in C6-hNET cells; format: cell-based
How it was run: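 C6 cells stably transduced with hNET; triplicate samples of ~0.5×10^6 cells with ~3.7 kBq 123I-MIBG and 0.005–50 nmol unlabeled benzylguanidine competitor in 0.5 mL medium, 37 °C, 2 h. Cells collected by rapid filtration on glass microfiber filters, washed 3× with ice-cold Tris-buffered saline pH 7.4, gamma counted. Cell-bound activity plotted against competitor concentration; IC50 by least-squares fit.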

[1] = Lipophilicity: distribution coefficient between 1-octanol and PBS pH 7.4; format: physicochemical; details: 1-octanol/PBS
How it was run: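 Octanol and PBS (pH 7.4) pre-equilibrated together for 24 h. Radiotracer (~11.1 kBq 18F; ~3.7 kBq 123I) added to the octanol/PBS pair, in triplicate, shaken 2 h at room temperature, then centrifuged 5 min at 2,000 rpm. Aliquots of each phase gamma counted; logD = log10(octanol counts/PBS counts).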

mouse serum protein = assay: Plasma protein binding by ultrafiltration, mouse; format: in vitro ADME; details: 37 °C, 0.5 h
How it was run: (§1)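 Radiotracer in 10 µL (~7.4 kBq 18F; ~3.7 kBq 123I) added to 190 µL human or mouse plasma, in triplicate, gently shaken 37 °C, 0.5 h. Ultrafiltration by centrifugation 10 min at 9,000 rpm. 20 µL of pre-filtration plasma (total) and 20 µL of ultrafiltrate (unbound) gamma counted; unbound fraction taken from ultrafiltrate relative to total.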

human serum protein = assay: Plasma protein binding by ultrafiltration, human; format: in vitro ADME; details: 37 °C, 0.5 h
How it was run: as §1

[2] = test system: C6-hNET and C6-WT xenografts; assay: Biodistribution in animals bearing dual C6-hNET and C6-WT xenografts; format: in vivo, mice; details: for % Injected Dose/g tissue, C6-WT: C6-WT xenograft; for % Injected Dose/g tissue, C6-hNET: C6-hNET xenograft
C6-hNET xenografts = assay: PET imaging with ROI analysis of mice bearing C6-hNET and C6-WT xenografts; format: in vivo; details: for PET image-based tumor-to-intestine signal ratio: C6-hNET xenograft
How it was run: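 Male athymic NCr-nu/nu mice (7–9 weeks) implanted subcutaneously with 5×10^6 C6-hNET cells (right shoulder) and 5×10^6 C6-WT cells (left shoulder) in medium/matrigel 1:1. Scanned at day 20 with tumors 150–350 mm³. Tail-vein injection of 3.7–11.1 MBq 18F tracer in saline. R4 microPET under 2% isoflurane, 10-min acquisitions at 1 h and 4 h p.i., 350–750 keV window. ROI maximum pixel values (%ID/mL) used; 5–7 animals per group.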

C6-hNET cells = assay: In vitro uptake in hNET-transduced and wild-type C6 cells; format: cell-based, rat; details: 2 h incubation at 37 °C
How it was run: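 Both C6-hNET and wild-type C6 cells grown in DMEM HG. 1.0×10^6 cells in 1.0 mL medium, in triplicate, shaken with radiotracer (~11.1 kBq 18F-labeled or ~3.7 kBq radioiodinated) at 37 °C for 2 h. Cells filtered on glass microfiber filters, washed 3× with ice-cold TBS pH 7.4, gamma counted as % added activity per 10^6 cells. Nonspecific uptake measured with 200 µM MIBG (final). 2–5 independent experiments.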

[3] = C6-hNET cells, ^123I-MIBG as radioligand, 37 °C, 2 h

Chain of hNET (P23975 whole entry): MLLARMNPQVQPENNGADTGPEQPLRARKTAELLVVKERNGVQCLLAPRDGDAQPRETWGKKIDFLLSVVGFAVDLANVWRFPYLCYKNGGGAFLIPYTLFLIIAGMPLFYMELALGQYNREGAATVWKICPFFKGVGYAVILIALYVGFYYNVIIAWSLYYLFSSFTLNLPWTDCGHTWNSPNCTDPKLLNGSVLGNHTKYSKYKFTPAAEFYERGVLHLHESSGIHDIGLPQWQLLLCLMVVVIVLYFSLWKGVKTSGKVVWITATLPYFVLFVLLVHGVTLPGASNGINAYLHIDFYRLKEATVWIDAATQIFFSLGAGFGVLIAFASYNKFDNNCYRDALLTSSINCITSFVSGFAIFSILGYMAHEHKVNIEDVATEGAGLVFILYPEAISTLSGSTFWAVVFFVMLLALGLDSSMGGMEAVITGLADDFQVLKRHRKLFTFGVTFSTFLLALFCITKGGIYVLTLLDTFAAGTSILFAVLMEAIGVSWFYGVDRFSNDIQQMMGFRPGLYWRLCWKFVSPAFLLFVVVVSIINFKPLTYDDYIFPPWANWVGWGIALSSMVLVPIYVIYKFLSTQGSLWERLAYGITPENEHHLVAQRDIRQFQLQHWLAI

Compound | IC50 (hNET; [3]) [µM] | % Injected Dose/g tissue, Adrenals ([2]; 4 h p.i.) [%ID/g] | % Injected Dose/g tissue, Blood ([2]; 4 h p.i.) [%ID/g] | % Injected Dose/g tissue, Bone ([2]; 4 h p.i.) [%ID/g] | % Injected Dose/g tissue, C6-WT ([2]; 4 h p.i.) [%ID/g] | % Injected Dose/g tissue, Heart ([2]; 4 h p.i.) [%ID/g] | % Injected Dose/g tissue, Intestinal contents (L) ([2]; 4 h p.i.) [%ID/g] | % Injected Dose/g tissue, Intestinal contents (S) ([2]; 4 h p.i.) [%ID/g] | % Injected Dose/g tissue, Intestinal wall (L) ([2]; 4 h p.i.) [%ID/g] | % Injected Dose/g tissue, Intestinal wall (S) ([2]; 4 h p.i.) [%ID/g] | % Injected Dose/g tissue, Kidneys ([2]; 4 h p.i.) [%ID/g] | % Injected Dose/g tissue, Liver ([2]; 4 h p.i.) [%ID/g] | % Injected Dose/g tissue, Lungs ([2]; 4 h p.i.) [%ID/g] | % Injected Dose/g tissue, Muscle ([2]; 4 h p.i.) [%ID/g] | % Injected Dose/g tissue, Pancreas ([2]; 4 h p.i.) [%ID/g] | % Injected Dose/g tissue, Salivary glands ([2]; 4 h p.i.) [%ID/g] | % Injected Dose/g tissue, Spleen ([2]; 4 h p.i.) [%ID/g] | % Injected Dose/g tissue, Stomach ([2]; 4 h p.i.) [%ID/g] | also measured
N=C(N)NCc1cccc(I)c1 [^123I-MIBG, meta-iodobenzylguanidine] |  | 7.34±2.63 | 0.66±0.10 | 0.71±0.10 | 0.49±0.04 | 2.10±0.14 | 2.25±0.29 | 5.24±0.46 | 2.96±0.74 | 3.67±1.05 | 0.84±0.11 | 2.27±0.18 | 2.84±0.38 | 0.95±0.13 | 1.15±0.13 | 8.41±0.83 | 2.51±0.29 | 0.77±0.34 | logD at 2 h [1]: 0.42 ± 0.01; % unbound to mouse serum protein (mouse serum protein): 29.2±2.0 (n = 2) %; IC50 (hNET): 1.7 ± 0.6 µM; % unbound to human serum protein (human serum protein): 12.4±0.5 (n = 2) %; % Injected Dose/g tissue, C6-hNET ([2]; 4 h p.i.): 4.02±0.35 %ID/g
N=C(N)NCc1cccc([18F])c1 [[^18F]MFBG] [meta-[^18F]fluorobenzylguanidine] |  | 5.56±2.34 | 0.25±0.05 | 0.89±0.16 | 0.57±0.08 | 2.21±0.66 | 1.26±0.23 | 1.36±0.11 | 1.72±0.52 | 2.16±0.26 | 0.99±0.29 | 2.05±0.30 | 1.30±0.20 | 0.62±0.09 | 0.78±0.06 | 6.09±1.02 | 1.50±0.19 | 0.46±0.12 | fold higher accumulation in C6-hNET tumors than [^18F]PFBG (C6-hNET xenografts; 1 h p.i., in vivo): 1.6 fold; PET image-based tumor-to-intestine signal ratio (C6-hNET xenografts; 1 h post injection): 1.3±0.2; PET image-based tumor-to-intestine signal ratio (C6-hNET xenografts; 4 h post injection): 2.4±0.3; fold lower affinity to hNET compared to ^123I/[^124I]MIBG (hNET; from IC50 values in C6-hNET cells): 2.8 fold; % Injected Dose/g tissue, C6-hNET ([2]; 4 h p.i.): 4.25±0.95 %ID/g; C6-hNET/tissue ratio, Blood ([2]; C6-hNET/Blood, 4 h p.i.): 17.1±4.4; C6-hNET/tissue ratio, Intestine wall (L) ([2]; C6-hNET/Intestine wall (L), 4 h p.i.): 1.8±0.7; C6-hNET/tissue ratio, Intestine wall (S) ([2]; C6-hNET/Intestine wall (S), 4 h p.i.): 1.9±0.4; C6-hNET/tissue ratio, Liver ([2]; C6-hNET/Liver, 4 h p.i.): 2.1±0.4; C6-hNET/tissue ratio, Muscle ([2]; C6-hNET/Muscle, 4 h p.i.): 6.8±0.9; C6-hNET/tissue ratio, Salivary gland ([2]; C6-hNET/Salivary gland, 4 h p.i.): 0.7±0.1
N=C(N)NCc1cccc([131I])c1 [[^124I]MIBG, meta-iodobenzylguanidine] |  | 13.9±1.7 | 0.76±0.15 | 2.56±0.27 | 1.27±0.10 | 19.6±2.5 | 3.62±0.89 | 6.92±1.79 | 7.88±0.74 | 10.3±0.6 | 2.09±0.10 | 5.42±0.44 | 9.50±2.26 | 3.21±0.28 | 3.48±0.31 | 29.1±1.8 | 4.43±0.35 | 2.85±0.54 | % Injected Dose/g tissue, Adrenals ([2]; 24 h p.i.): 7.46±1.78 %ID/g; % Injected Dose/g tissue, Blood ([2]; 24 h p.i.): 0.21±0.02 %ID/g; % Injected Dose/g tissue, Bone ([2]; 24 h p.i.): 0.45±0.09 %ID/g; % Injected Dose/g tissue, C6-WT ([2]; 24 h p.i.): 0.22±0.02 %ID/g; % Injected Dose/g tissue, C6-hNET ([2]; 24 h p.i.): 3.58±0.55 %ID/g; % Injected Dose/g tissue, Heart ([2]; 24 h p.i.): 2.93±0.17 %ID/g; % Injected Dose/g tissue, Intestinal contents (L) ([2]; 24 h p.i.): 2.00±0.06 %ID/g; % Injected Dose/g tissue, Intestinal contents (S) ([2]; 24 h p.i.): 1.76±0.40 %ID/g; % Injected Dose/g tissue, Intestinal wall (L) ([2]; 24 h p.i.): 3.18±0.45 %ID/g; % Injected Dose/g tissue, Intestinal wall (S) ([2]; 24 h p.i.): 2.66±0.18 %ID/g; % Injected Dose/g tissue, Kidneys ([2]; 24 h p.i.): 0.64±0.04 %ID/g; % Injected Dose/g tissue, Liver ([2]; 24 h p.i.): 1.00±0.05 %ID/g; % Injected Dose/g tissue, Lungs ([2]; 24 h p.i.): 1.55±0.37 %ID/g; % Injected Dose/g tissue, Muscle ([2]; 24 h p.i.): 0.69±0.07 %ID/g; % Injected Dose/g tissue, Pancreas ([2]; 24 h p.i.): 0.75±0.10 %ID/g; % Injected Dose/g tissue, Salivary glands ([2]; 24 h p.i.): 7.95±0.81 %ID/g; % Injected Dose/g tissue, Spleen ([2]; 24 h p.i.): 1.36±0.27 %ID/g; % Injected Dose/g tissue, Stomach ([2]; 24 h p.i.): 1.08±0.08 %ID/g
N=C(N)NCc1cccc(I)c1 [MIBG, meta-iodobenzylguanidine] | 1.72 ± 0.58 |  |  |  |  |  |  |  |  |  |  |  |  |  |  |  |  |  | 
N=C(N)NCc1cccc(F)c1 [MFBG] | 4.86 ± 0.59 |  |  |  |  |  |  |  |  |  |  |  |  |  |  |  |  |  | 
N=C(N)NCc1ccc([18F])cc1 [[^18F]PFBG, para-[^18F]fluorobenzylguanidine] |  |  |  |  |  |  |  |  |  |  |  |  |  |  |  |  |  |  | PET image-based tumor-to-intestine signal ratio (C6-hNET xenografts; 1 h post injection): 0.4±0.1; PET image-based tumor-to-intestine signal ratio (C6-hNET xenografts; 4 h post injection): 1.5±0.3; fold lower uptake in C6-hNET cells than that of ^123I/[^124I]MIBG (C6-hNET cells): 4 fold

Second part, led by results:

IC50 (hNET; [3]) [µM] | Compound | % Injected Dose/g tissue, Adrenals ([2]; 4 h p.i.) [%ID/g] | % Injected Dose/g tissue, Blood ([2]; 4 h p.i.) [%ID/g] | % Injected Dose/g tissue, Bone ([2]; 4 h p.i.) [%ID/g] | % Injected Dose/g tissue, C6-WT ([2]; 4 h p.i.) [%ID/g] | % Injected Dose/g tissue, Heart ([2]; 4 h p.i.) [%ID/g] | % Injected Dose/g tissue, Intestinal contents (L) ([2]; 4 h p.i.) [%ID/g] | % Injected Dose/g tissue, Intestinal contents (S) ([2]; 4 h p.i.) [%ID/g] | % Injected Dose/g tissue, Intestinal wall (L) ([2]; 4 h p.i.) [%ID/g] | % Injected Dose/g tissue, Intestinal wall (S) ([2]; 4 h p.i.) [%ID/g] | % Injected Dose/g tissue, Kidneys ([2]; 4 h p.i.) [%ID/g] | % Injected Dose/g tissue, Liver ([2]; 4 h p.i.) [%ID/g] | % Injected Dose/g tissue, Lungs ([2]; 4 h p.i.) [%ID/g] | % Injected Dose/g tissue, Muscle ([2]; 4 h p.i.) [%ID/g] | % Injected Dose/g tissue, Pancreas ([2]; 4 h p.i.) [%ID/g] | % Injected Dose/g tissue, Salivary glands ([2]; 4 h p.i.) [%ID/g] | % Injected Dose/g tissue, Spleen ([2]; 4 h p.i.) [%ID/g] | % Injected Dose/g tissue, Stomach ([2]; 4 h p.i.) [%ID/g] | also measured
9.8 ± 2.5 | NC(N)=NCc1ccc(F)cc1 [PFBG] |  |  |  |  |  |  |  |  |  |  |  |  |  |  |  |  |  | 
4.9 ± 0.6 | N=C(N)NCc1cccc(F)c1 [[^18F]MFBG] [meta-[^18F]fluorobenzylguanidine] |  |  |  |  |  |  |  |  |  |  |  |  |  |  |  |  |  | 
9.8 ± 2.5 | N=C(N)NCc1ccc(F)cc1 [[^18F]PFBG, para-[^18F]fluorobenzylguanidine] |  |  |  |  |  |  |  |  |  |  |  |  |  |  |  |  |  | 
7.2 ± 0.5 | N=C(N)NCc1ccc(I)cc1 [PIBG, para-iodobenzylguanidine] |  |  |  |  |  |  |  |  |  |  |  |  |  |  |  |  |  | 
